PglD DTNB = blocks C. jejuni PglD acetyltransferase activity; purified PglD enzyme, DTNB colorimetric CoA detection; inhibition, % at 12.5 µM; actives 0.098% (n = 360,000); AID 602405; in the data active = inhibition above about 16%, passing the limit was not always enough; inconclusive = no clear call, values can overlap the other calls
Statin myotox sup = suppression of simvastatin myotoxicity; AID 602340; actives 0.78% (n = 330,000); C2C12 myotubes + simvastatin, ATP luminescence, 48 h; scaled: DMSO 0, geranylgeraniol control 100; rescue of ATP level, % at 7.49 µM;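 active = mean ATP rescue above about 67%, or every replicate alone reaching that limit, limit read from the data, passing the limit was not always enough; inconclusive = no clear call, values can overlap the other calls; inactive = mean under the limit and some replicate under it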;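 note: myotubes were challenged with 10 µM simvastatin during compound exposure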
XiGFP reactiv = activators of X-chromosome reactivation in mouse fibroblasts; activation, % at 7.58 µM; XiGFP mouse fibroblasts, % GFP-positive cells imaging, 3 d; cells co-treated with 5-aza-dC sensitizer; scaled so ellipticine positive control = 100%; actives 0.055% (n = 360,000);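 active = mean normalized replicate activation at least 10% and every replicate at or above 10%; inconclusive = only one of the two criteria met; inactive = mean below 10% and not all replicates reach 10%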
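Schedule: 3 d treatment, 15 min room-temperature fixation; system: 68-5-11 XiGFP fibroblast line; buffer or medium: DMEM plus 5-aza-dC sensitizer; control set: ellipticine 6 µM positive control; compound: one concentration, pinned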
DENV2 CPE rescue = inhibitors of DENV2 cytopathic effect. DENV2-infected cells, cytopathic effect rescue, plate reader. CPE inhibition, % at 9.99 µM. actives 1.7% (n = 350,000); in the data active = CPE inhibition above about 20%, passing the limit was not always enough; inconclusive = no clear call, values can overlap the other calls; tested in BHK-21 cells
E-selectin induc = E-selectin induction on HUVECs. HUVEC E-selectin immunofluorescence imaging; normalized: neutral wells 0, TNF-alpha wells 100. activation, % at 7.58 µM. actives 0.37% (n = 260,000);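 active = mean E-selectin-positive cell signal at least 10% of the positive control, reached in at least 60% of replicates, without over 20% cell loss; inconclusive = no rule given, readout overlaps actives, possibly toxicity-flagged; inactive = the rest, including those meeting only one limit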
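Read-out basis: % PE-positive cells; Test system: HUVEC primary endothelial cells; Technique: immunofluorescence imaging; Dosing: single-point compound dose.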
FGF22 binding = shifts melting point of recombinant human FGF22; actives 1.5% (n = 340,000); activity (Tm shift, normalised), % at 9.99 µM; Q9HCT0; recombinant FGF22 thermal shift, SYPRO orange fluorescence; percent of sucrose octasulfate shift, DMSO zero;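 active = mean Tm shift, scaled 0 neutral to 100 positive control, at about 1.3% or above, every replicate too, limit read from the data; inconclusive = no clear call, values can overlap the other calls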
Target sequence (Q9HCT0 whole entry, looked up): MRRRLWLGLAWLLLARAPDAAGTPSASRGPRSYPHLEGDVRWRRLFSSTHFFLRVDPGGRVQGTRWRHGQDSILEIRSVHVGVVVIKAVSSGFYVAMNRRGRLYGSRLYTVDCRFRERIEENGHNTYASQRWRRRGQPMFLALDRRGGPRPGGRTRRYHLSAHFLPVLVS
Numbers stand for hits; i = inactive; ? = inconclusive; nt = not tested or not shown; ! = not confirmed by another sample. The list is not random: actives were taken first. Their share in the collection is about 3.3%.

SMILES | PglD DTNB | Statin myotox sup | XiGFP reactiv | DENV2 CPE rescue | E-selectin induc | FGF22 binding
CCS(=O)(=O)Nc1ccc2c(c1)C(=O)N(C)C[C@H](OC)[C@H](C)CN(Cc1ccccn1)[C@H](C)CO2 | i | i | i | i | i | i
CC(=O)N1CC2(C1)[C@H](c1ccccc1)[C@@H](CO)N2CC1CCOCC1 | nt | nt | i | 60.5 | i | i
COc1ccc2c3c([nH]c2c1)[C@H](CO)N(Cc1ccccc1)CC31CCN(CC2CC2)CC1 | nt | nt | i | i | i | i
CCCNC(=O)[C@@H]1[C@@H](CO)[C@@H]2Cn3c(ccc(-c4cccnc4)c3=O)[C@H]1N2C(=O)Nc1ccccc1 | i | i | i | i | i | i
COC(=O)c1sc(S(=O)(=O)Nc2ccc3cn[nH]c3c2)c(C(=O)OC)c1C | i | 117 | nt | nt | nt | nt
Cc1occc1C(=O)N/N=C/c1sc(N2CCOCC2)nc1-c1ccccc1 | nt | nt | i | i | nt | i
CCN(CC)C(=O)C(=O)N/N=C/c1ccc(Br)cc1 | i | 89 | nt | nt | nt | nt
CCCCn1c(SCC(=O)Nc2cc(C)[nH]n2)nc2ccsc2c1=O | i | i | nt | nt | nt | nt
C[C@@H]1CN([C@@H](C)CO)C(=O)Cc2cc(NC(=O)Cc3cn(C)c4ccccc34)ccc2O[C@@H]1CN(C)Cc1ccc(C(F)(F)F)cc1 | i | i | i | 77 | i | i
CO[C@@H]1CN(C)C(=O)c2cc(NC(=O)c3ccccc3)ccc2OC[C@H](C)N(C(=O)C2CC2)C[C@@H]1C | i | i | i | 95.5 | i | i
Cc1ccc(-n2c(=O)cc(N3CCN(C(=O)c4ccco4)CC3)[nH]c2=O)cc1 | i | 101.8 | i | ? | i | i
NC(=O)CC(NC(=O)c1cccc(Br)c1)c1ccc(NCCN2CCOCC2)c([N+](=O)[O-])c1 (stereo not given) | nt | nt | i | 29.2 | i | i
CCc1cccc(OCCN2CCCC2)c1 | nt | i | i | 50.5 | nt | i
COc1cccc(S(=O)(=O)N[C@H]2CC[C@@H](CC(=O)NCc3ccc(F)cc3)O[C@H]2CO)c1 | i | i | i | i | i | i
O=C(NCc1ccco1)C1CCN(S(=O)(=O)c2ccccc2C(F)(F)F)CC1 | i | i | i | i | i | i
CC(C)NC(=O)N(C)C[C@@H]1OCCCC[C@@H](C)Oc2ccc(NC(=O)Nc3ccc(F)cc3)cc2C(=O)N([C@H](C)CO)C[C@@H]1C | i | i | i | 47.5! | i | i
COc1ccc2c3c(n(C)c2c1)[C@H](CO)N(CC1CC1)CC31CN(C(=O)Nc2ccccc2)C1 | nt | nt | i | 23 | i | i
C=CCNC(=O)COC(=O)c1cc(S(=O)(=O)N2CCCCC2)ccc1Cl | i | i | i | i | i | 43
Cn1c(=O)c([N+](=O)[O-])c(NCC(O)c2ccccc2)c2ccccc21 (stereo not given) | nt | nt | i | nt | nt | nt
Cc1nn(C)c2c1NC(=O)CS2 | i | i | i | i | i | 43
Cc1cc(=O)oc(C)c1C(=O)NCCNC(=O)c1c(C)cc(=O)oc1C | i | 121.1 | nt | nt | nt | nt
C[C@@H]1CN([C@@H](C)CO)S(=O)(=O)c2ccc(C#Cc3cccnc3)cc2O[C@H]1CN(C)C(=O)CN(C)C | i | i | i | i | i | i
C[C@@H]1CCCCO[C@H](CN(C)C(=O)c2ccccc2)[C@@H](C)CN([C@@H](C)CO)C(=O)c2cc(NC(=O)Nc3ccc4c(c3)OCO4)ccc2O1 | i | nt | i | 22 | i | i
O=S(=O)(Cc1ccccc1)N1CC2(C1)[C@H](c1ccccc1)[C@@H](CO)N2CC1CCOCC1 | nt | nt | i | 26.6 | i | i
Cc1csc(=O)n1CCC(=O)OCC(=O)Nc1cc([N+](=O)[O-])ccc1Cl | i | i | i | 37 | nt | i
SMILES | PglD DTNB | Statin myotox sup | XiGFP reactiv | DENV2 CPE rescue | E-selectin induc | FGF22 binding
C[C@H](CO)N1C[C@H](C)[C@@H](CN(C)Cc2ccc3c(c2)OCO3)Oc2ccc(NC(=O)Nc3ccccc3)cc2CC1=O | i | i | i | i | i | i
CCNC(=O)Nc1ccc2c(c1)C(=O)N(C)[C@H]1CC[C@@H](CC(=O)NCc3cccc(F)c3)O[C@@H]1CO2 | i | i | i | i | i | i
C[C@H](CO)N1C[C@H](C)[C@H](CN(C)Cc2ccc3c(c2)OCO3)Oc2ccc(NC(=O)CCN3CCOCC3)cc2C1=O | i | i | i | i | i | i
COc1ccc(CN(C)C[C@H]2OCCCC[C@@H](C)Oc3ccc(NS(=O)(=O)c4cn(C)cn4)cc3C(=O)N([C@H](C)CO)C[C@@H]2C)cc1 | i | nt | i | 52 | i | i
O=C(COc1ccc(S(=O)(=O)NC2CCCCC2)cc1)NC1CCCC1 | i | i | i | i | nt | 43
COc1ccc(NC(=O)Nc2ccc3c(c2)C(=O)N([C@@H](C)CO)C[C@@H](C)[C@@H](CN(C)Cc2ccc4c(c2)OCO4)OCCCC[C@H](C)O3)cc1 | i | nt | i | i | i | i
O=C(C1CCCC1)N1CC[C@H]2[C@H](CO)Nc3ccc(C#Cc4ccc(F)cc4)cc3[C@H]21 | nt | nt | nt | i | nt | nt
COc1ccc(S(=O)(=O)N(C)C[C@@H]2Oc3ccc(NC(=O)CCC(F)(F)F)cc3CC(=O)N([C@@H](C)CO)C[C@@H]2C)cc1 | i | i | i | 42 | i | i
CC(NC1CCCC1)c1ccccc1 (stereo not given) | i | i | i | nt | nt | 44
CNc1cc(-c2ccc(O)cc2C)ncn1 | i | i | i | 28.7 | i | i
Cc1ccc(S(=O)(=O)N(C)C)cc1NC(=O)COC(=O)CCC1CCCC1 | nt | i | i | i | nt | i
Cc1cccc(C(=O)NN(C)c2nc(-c3ccccc3)nnc2C(F)(F)F)c1 | i | i | nt | nt | nt | nt
COc1ccc(NC(=O)N(C)C[C@@H]2OCCCC[C@@H](C)Oc3ccc(NC(=O)CCC(F)(F)F)cc3C(=O)N([C@@H](C)CO)C[C@H]2C)cc1 | i | i | i | i | i | i
CO[C@@H](CN(C)C(=O)C1CC1)[C@H](C)CN(C(=O)Nc1ccc(C(F)(F)F)cc1)[C@@H](C)CO | i | i | i | i | i | i
Cc1cc(C)c2c(=O)n(CC(=O)N3CCN(c4ccccc4)CC3)ccc2n1 | i | i | i | i | i | i
Nc1nnc(-c2cccnc2)s1 | i | nt | nt | nt | nt | nt
CCOc1ccccc1NC(=O)C(NCC1(N2CCCCC2)CCCCC1)c1ccccc1 (stereo not given) | nt | nt | i | i | i | 44
C[C@@H]1CN([C@@H](C)CO)S(=O)(=O)c2ccc(/C=C/c3ccccc3)cc2O[C@H]1CN(C)C(=O)c1ccncc1 | i | i | i | 41 | i | i
COC(=O)c1[nH]c2ccc(C)cc2c1NC(=O)CN1CCN(C(=O)c2ccccc2)CC1 | i | 96 | nt | nt | nt | nt
C[C@H]1CN([C@@H](C)CO)S(=O)(=O)c2ccc(-c3cccnc3)cc2O[C@@H]1CN(C)C(=O)C1CCCCC1 | i | i | i | i | i | i
CC(=O)N1CCN(C(=O)COC(=O)COc2c(C)cc(C)cc2C)CC1 | i | i | i | 84 | i | i
COc1ccc(S(=O)(=O)N[C@@H]2CC[C@H](CCNC(=O)c3ccccc3F)O[C@@H]2CO)cc1 | i | i | i | i | i | i
C/C(CC(=O)Nc1ccc(C)c(Cl)c1)=N\NC(=O)Cc1ccccc1 | i | i | ? | nt | nt | nt
C[C@H](CO)N1C[C@H](C)[C@@H](CN(C)C(=O)c2ccncc2)OCCCC[C@H](C)Oc2ccc(NS(=O)(=O)c3ccc(F)cc3)cc2C1=O | i | nt | i | i | i | i
